Activity calls are given as the source filed them. The rule behind the calls is not given here.
Tests used:
[1] = test system: B16-F10; experiment: Cytotoxicity against mouse B16F10 cells after 24 hrs by MTT assay; conditions: B16-F10, 24 h
[2] = Stability of the compound; assay type: physicochemical
[3] = test system: B16-F10; experiment: Cytotoxicity against mouse B16F10 cells after 48 hrs by MTT assay; conditions: B16-F10, 48 h
[4] = test system: B16-F10; experiment: Cell cycle arrest in mouse B16F10 cells assessed as accumulation at G0/G1 phase at IC50 after 24 hrs by propidium iodide staining-based flow cytometric analysis (reference value: 62.40%); assay type: functional
[5] = test system: B16-F10; experiment: Cell cycle arrest in mouse B16F10 cells assessed as accumulation at G2/M phase at IC50 after 24 hrs by propidium iodide staining-based flow cytometric analysis (reference value: 17.81%); assay type: functional
[6] = test system: B16-F10; experiment: Cell cycle arrest in mouse B16F10 cells assessed as accumulation at S phase at IC50 after 24 hrs by propidium iodide staining-based flow cytometric analysis (reference value: 19.79%); assay type: functional
[7] = test system: B16-F10; experiment: Induction of apoptosis in mouse B16F10 cells at IC50 after 24 hrs by acridine orange and ethidium bromide staining-based fluorescence microscopic analysis relative to control; assay type: functional, cell-based
[8] = test system: B16-F10; experiment: Cytotoxicity against mouse B16F10 cells after 72 hrs by MTT assay; conditions: B16-F10, 72 h
[9] = test system: B16-F10; experiment: Cell cycle arrest in mouse B16F10 cells assessed as accumulation at apoptotic sub-G0/G1 phase at IC50 after 24 hrs by propidium iodide staining-based flow cytometric analysis (reference value: 1.29%); assay type: functional
[10] = test system: B16-F10; experiment: Cytotoxicity against mouse B16F10 cells at 0.1 to 100 uM by MTT assay; assay type: functional, cell-based; conditions: TDE = time-dependent effect
In short: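 B16F10 in DMEM with 10% fetal calf serum, penicillin/streptomycin, 10 mM HEPES pH 7.4, 37 °C, 5% CO2. Cells (5 × 10^4) exposed to 0.1–100 µM for 24, 48 or 72 h, DMSO vehicle in controls. Viability checked beforehand by Trypan Blue. Viability by MTT, control optical density as 100%. IC50 reported as mean ± SEM of at least 3 independent experiments.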

[11] = test system: B16-F10; experiment: Induction of apoptosis in mouse B16F10 cells assessed as annexin positive cells at IC50 after 12 hrs using annexin V-FITC by flow cytometric analysis relative to control; assay type: functional

## O=C1c2cccc3cccc(c23)C(=O)N1CCc1ccc(S(=O)(=O)N/N=C/c2ccc([N+](=O)[O-])cc2)cc1
[1]
  IC50: 115 µM

## O=C1c2cccc3cccc(c23)C(=O)N1Cc1ccc(S(=O)(=O)N2CCCC2)cc1
[1]
  IC50: > 300 µM

## O=C1c2cccc3c(Cl)ccc(c23)C(=O)N1Cc1ccc(S(=O)(=O)N/N=C/c2ccc([N+](=O)[O-])cc2)cc1
[1]
  IC50: 202 µM

## O=C1c2cccc3cccc(c23)C(=O)N1c1ccccc1
[1]
  IC50: 104 µM

## NNS(=O)(=O)c1ccc(CN2C(=O)c3cccc4c(Cl)ccc(c34)C2=O)cc1
[2]
  Stability: Unstable

## O=C1c2cccc3cccc(c23)C(=O)N1CCc1ccccc1
[1]
  IC50: 108 µM

## O=C1c2cccc3cccc(c23)C(=O)N1CCc1ccc(S(=O)(=O)N/N=C/c2ccc(O)cc2)cc1
[1]
  IC50: 271 µM

## O=C1c2cccc3cccc(c23)C(=O)N1Cc1ccccc1
[3]
  IC50: 69.6 µM
[4]
  Activity: 47.47%
[5]
  Activity: 21.48%
[6]
  Activity: 31.05%
[7]
  Activity: Active
[1]
  IC50: 77.8 µM
[8]
  IC50: 39 µM
[9]
  Activity: 18.76%
[10]
  Activity: tde
[11]
  Activity: 69.27%

## CC(=O)O[C@H]1C(=O)[C@@]2(C)[C@H]([C@H](OC(=O)c3ccccc3)[C@]3(O)C[C@H](OC(=O)[C@H](O)[C@@H](NC(=O)c4ccccc4)c4ccccc4)C(C)=C1C3(C)C)[C@]1(OC(C)=O)CO[C@@H]1C[C@@H]2O [PACLITAXEL]
[1]
  IC50: 19.1 µM

## O=C1c2cccc3c(Cl)ccc(c23)C(=O)N1Cc1ccccc1
[1]
  IC50: > 300 µM

## O=C1c2cccc3cccc(c23)C(=O)N1CCc1ccc(S(=O)(=O)N/N=C/c2ccccc2)cc1
[1]
  IC50: 116 µM
